Active and inactive are the calls of the source.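 Rule for the calls: active = duplicate-averaged activation above buffer control mean plus 5 SD of those controls; inactive = the rest.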
Test: thallium flux activation in parental CHO cells, counter-screen for KCNQ1 potentiator project (AID 493006);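 for activation: fluorescence ratio of max minus min over baseline after K+ and Tl+ depolarization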
Conditions: parental CHO-K1 cells, FluxOR thallium flux, at 10 µM; active compounds read high
How it was run: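 Material: untransfected host CHO-K1 cells with FluxOR thallium dye. Timing: overnight 37 °C plating, 90 min RT dye, 20 min compound. Detection: kinetic FluxOR fluorescence, 10 s baseline, 110 s after stimulus. Read-out basis: max-minus-min fluorescence over baseline, percent of buffer-to-R-L3 span. Replicates: duplicate wells per compound, percent values averaged.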

Structure (SMILES)	outcome	activation
CCCCCCCN1N=C(C)C(C(=O)c2ccccc2)C1=O (stereo not given)	inactive	
O=C(Cc1cccs1)N=Nc1c(O)[nH]c2ccc(Br)cc12	inactive	
CSc1ccc(/C=N/NC(=O)c2cccs2)cc1	inactive	
COC(=O)C1=NN(C(=O)c2ccc(Cl)cc2)C(O)(c2ccccc2)C1 (stereo not given)		426% (active)
CCc1cc2c(=O)n(CCC(C)C)c(=S)[nH]c2s1		516% (active)
Oc1c(Br)cc(Br)cc1/C=N/c1nc2c(s1)CCCC2		186% (active)
CC(C)c1ccc(NC(=O)C2CC(=O)N=C(N)S2)cc1 (stereo not given)		164% (active)
CCc1ccc(/C=C/C(=O)c2cc(Br)ccc(=O)c2O)cc1		203% (active)
O=C(CCC1CCN(C(=O)c2cncs2)CC1)Nc1ccccc1		446% (active)
Cc1ccc2nc(NC(=S)NC(=O)c3cccs3)sc2c1		168% (active)
COc1cc(CNCc2ccccn2)ccc1OCc1c(Cl)cccc1Cl	inactive	
COc1cc(C2NC(=O)NC(O)(C(F)(F)F)C2C(C)=O)cc(OC)c1OC (stereo not given)	inactive	
Cc1ccc(C(C#N)c2ccc3c(C(F)(F)F)cc(C(F)(F)F)nc3n2)cc1 (stereo not given)		150% (active)
CN=C1c2cc3cc(OC)ccc3n2CCN1Cc1ccccc1	inactive	
Cc1ccccc1NC(=S)NC(=O)c1cc(-c2ccccc2)nc2ccccc12		151% (active)
CCOc1ncccc1C(=O)OCc1ccc(C#N)cc1		286% (active)
S=c1nc(C2CCCCC2)n(-c2ccccc2)[nH]1		356% (active)
O=C(CN1C(=O)COc2ccccc21)N(Cc1cccnc1)Cc1cccc(F)c1	inactive	
O=C(NC(=S)N1CCN(c2ccccc2)CC1)c1c(F)cccc1F	inactive	
O=c1c(O)c(-c2ccc3c(c2)OCO3)oc2ccccc12	inactive	

Structure (SMILES)	outcome	activation
COc1ccc2c(c1)cc(C)c1nnc(SCC(=O)N3CCN(C(=O)c4ccco4)CC3)n12	inactive	
Cc1ccc(-c2csc3nc[nH]c(=S)c23)cc1		308% (active)
O=C(NC(=S)N1CCN(Cc2ccc3c(c2)OCO3)CC1)c1ccc(Cl)cc1		260% (active)
CCOC(=O)c1sc(NC(=O)c2ccncc2)nc1C		161% (active)
CC(C)n1cc(NC(=O)c2cc(-c3ccccc3)on2)cn1		182% (active)
NC(=S)n1[nH]c(-c2ccc([N+](=O)[O-])cc2)c(N=Nc2cccc(Cl)c2)c1=O		150% (active)
Cc1ccc(OCC(=O)NNC(=O)C(=O)NC(C)(C)C)cc1		170% (active)
CCCCN(CCCC)c1ccc(C(=O)c2ccccc2C(=O)O)c(O)c1		212% (active)
O=C(Nc1nnc(-c2ccc(Cl)cc2)o1)c1ccccc1Br		228% (active)
O=C(CNC(=O)c1sc2ccccc2c1Cl)OCc1ccccc1	inactive	
CCc1nnc(NC(=O)CCC(=O)N2CCN(C3CCCCC3)CC2)s1	inactive	
CC1CCc2c(sc3[nH]c(=S)n(C)c(=O)c23)C1 (stereo not given)		446% (active)
CCC1=NN(C(=O)c2ccc(Br)cc2)C(O)(c2ccccc2)C1 (stereo not given)	inactive	
CCCCC(Nc1ncnc2ccccc12)C(=O)O (stereo not given)	inactive	
CCn1c(O)c(N=NC2=NC(=O)CS2)c2ccccc21	inactive	
CCC1(c2ccccc2)NC(=O)N(CC(=O)Nc2ccccc2C(=O)N2CCCCC2)C1=O (stereo not given)	inactive	
Cc1ccc(NC2=C(NC(=O)c3ccccc3)C(=O)c3ccccc3C2=O)cc1Cl	inactive	
Cc1c(CCC(=O)N2CCC[C@H]2C(=O)O)c(=O)oc2c(C)c3oc4c(c3cc12)CCCC4	inactive	
O=C(CCN1CCCCCC1)Nc1ccc(F)cc1	inactive	
COc1ccc(-n2cc(CNC3CCN(C)CC3)c(-c3cccc(F)c3)n2)cc1		142% (active)

From PubChem BioAssay
